Positions count from the first letter of the chain named. Where two headings read alike, the source gives them in different places. Peptide text beside a SMILES is read from it.
What was measured:
[1] = target: T1, Scrib PDZ3 WT (1002–1094) (Homo sapiens, UniProt Q14160); experiment: ITC of PBM peptides against Scrib PDZ3 WT; type: binding
T1 sequence (Q14160 1002-1094): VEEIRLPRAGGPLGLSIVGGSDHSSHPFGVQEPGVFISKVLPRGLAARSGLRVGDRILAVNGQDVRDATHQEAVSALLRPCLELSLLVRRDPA
Procedure, shortened: (§1)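 Recombinant human Scribble PDZ domains (wild type or point mutant) were expressed in E. coli BL21(DE3) pLysS as GST or MBP fusions and purified. Synthetic 8-mer C-terminal PBM peptides, including a pan-PDZ positive-control peptide, were titrated into protein in 25 mM Hepes pH 7.5, 150 mM NaCl at 25°C. There were 20 injections spaced 180 s apart. KD came from a 1:1 model, with ±SD from at least three independent experiments.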

Scrib PDZ1 WT (728–815) = Scrib PDZ1 WT (728–815) (Homo sapiens, UniProt Q14160); experiment: Isothermal titration calorimetry; type: binding
Procedure, shortened: as §1

Scrib PDZ3 R1044Q = target: T2, Scrib PDZ3 R1044Q (Homo sapiens, UniProt Q14160, R1044Q); experiment: ITC of PBM peptides against Scrib PDZ3 R1044Q; type: binding
T2 sequence (Q14160 1002-1094 R1044Q): T1 sequence (Q14160 1002-1094) with R43Q
Procedure, shortened: as §1

Scrib PDZ2 WT (860–950) = target: T3, Scrib PDZ2 WT (860–950) (Homo sapiens, UniProt Q14160); experiment: ITC of PBM peptides against Scrib PDZ2 WT; type: binding
T3 sequence (Q14160 860-950): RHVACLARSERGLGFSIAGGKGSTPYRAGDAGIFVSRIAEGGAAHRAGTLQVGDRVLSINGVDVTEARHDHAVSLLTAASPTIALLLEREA
Procedure, shortened: as §1

Scrib PDZ1 Q808H = Scrib PDZ1 Q808H (Homo sapiens, UniProt Q14160, Q808H); experiment: ITC of PBM peptides against Scrib PDZ1 Q808H; type: binding
Procedure, shortened: as §1

[2] = target: Scribble PDZ1 Q808H (human) (UniProt Q14160); experiment: ITC
[3] = target: Scribble PDZ1 H793A (human) (UniProt Q14160); experiment: ITC
[4] = target: Scribble PDZ2 R896A (human) (UniProt Q14160); experiment: ITC
[5] = target: Scribble PDZ3 R1044Q (human) (UniProt Q14160); experiment: ITC
[6] = target: Scribble PDZ1 Q808H (human) (UniProt Q14160); experiment: ITC; remark: listed apart in the source
Scribble PDZ2 H928A = target: T4, Scribble PDZ2 H928A (human, UniProt Q14160 860-950, H928A); experiment: ITC
T4 sequence (looked up): T3 sequence (Q14160 860-950) with H69A

Scribble PDZ3 P1043L = target: T5, Scribble PDZ3 P1043L (human, UniProt Q14160 1002-1094, P1043L); experiment: ITC
T5 sequence (looked up): T1 sequence (Q14160 1002-1094) with P42L

Scribble PDZ1 H793A = Scribble PDZ1 H793A (human, UniProt Q14160 728-815, H793A); experiment: ITC
Scribble PDZ1 E814G = Scribble PDZ1 E814G (human, UniProt Q14160 728-815, E814G); experiment: ITC
Scribble PDZ1 Q808H = Scribble PDZ1 Q808H (human, UniProt Q14160 728-815, Q808H); experiment: ITC
Scribble PDZ2 R896A = target: T6, Scribble PDZ2 R896A (human, UniProt Q14160 860-950, R896A); experiment: ITC
T6 sequence (looked up): T3 sequence (Q14160 860-950) with R37A

Scribble PDZ3 R1044Q = target: T7, Scribble PDZ3 R1044Q (human, UniProt Q14160 1002-1094, R1044Q); experiment: ITC
T7 sequence (looked up): T1 sequence (Q14160 1002-1094) with R43Q

Sequence of Scribble PDZ1 Q808H (human) (Q14160 728-815 Q808H): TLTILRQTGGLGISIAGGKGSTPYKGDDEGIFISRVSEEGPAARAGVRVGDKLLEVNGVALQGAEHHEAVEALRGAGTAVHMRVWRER
Sequence of Scribble PDZ1 H793A (Q14160 728-815 H793A): as the sequence (Q14160 728-815 Q808H) above, with H66A, H81Q counted along it
Sequence of Scrib PDZ1 WT (728–815) (Q14160 728-815): as the sequence (Q14160 728-815 Q808H) above, with H81Q counted along it
Sequence of Scrib PDZ1 Q808H (Q14160 728-815 Q808H): as the sequence (Q14160 728-815 Q808H) above
Sequence of Scribble PDZ1 H793A (human) (Q14160 728-815 H793A): as the sequence (Q14160 728-815 Q808H) above, with H66A, H81Q counted along it
Sequence of Scribble PDZ1 E814G (Q14160 728-815 E814G): as the sequence (Q14160 728-815 Q808H) above, with H81Q, E87G counted along it
Sequence of Scribble PDZ1 Q808H (Q14160 728-815 Q808H): as the sequence (Q14160 728-815 Q808H) above

With `CC(C)C[C@H](NC(=O)[C@@H](N)CCCNC(=N)N)C(=O)N[C@@H](CCC(N)=O)C(=O)N[C@@H](CO)C(=O)N[C@@H](CCC(=O)O)C(=O)N[C@H](C(=O)N[C@@H](CO)C(=O)N[C@H](C(=O)O)C(C)C)[C@@H](C)O` [Vangl2] (H-RLQSETSV-OH) the Kd [1] was 40.2 ± 3.92 µM, the Kd (Scrib PDZ1 WT (728–815)) was 24.5 ± 3.9 µM and the Kd (Scrib PDZ3 R1044Q) was 20.9 ± 4.67 µM. For the same molecule, the Kd (Scrib PDZ2 WT (860–950)) was 45.1 ± 4.92 µM and the Kd (Scrib PDZ1 Q808H) was 10.4 ± 0.27 µM.

In the case of beta-PIX C-terminal peptide, the Kd [2] is reported as 10.4 µM, the Kd [3] is reported as 62.8 µM and the Kd [4] is reported as 189 µM. For the same molecule, the Kd [5] was 14.1 µM and the Kd [6] was 3.11 µM.

In the case of APC C-terminal peptide, the Kd [4] is reported as 30.6 µM, the Kd [5] is reported as 27.4 µM and the Kd [6] is reported as 6.06 µM.

Molecule RSWFETWV [superpeptide (synthetic pan-PDZ binding peptide)] has a Kd (Scribble PDZ2 H928A) of 27.7 µM, a Kd (Scribble PDZ3 P1043L) of 9.75 µM and a Kd (Scribble PDZ1 H793A) of 2.18 µM. The Kd (Scribble PDZ1 E814G) was 2.36 µM, the Kd (Scribble PDZ1 Q808H) was 2.73 µM and the Kd (Scribble PDZ2 R896A) was 7.8 µM. The Kd (Scribble PDZ3 R1044Q) was 7.22 µM.

RLQSETSV [Vangl2 C-terminal PBM peptide (RLQSETSV)] showed a Kd (Scribble PDZ1 H793A) of 29.9 µM and a Kd (Scribble PDZ2 R896A) of 26.7 µM.

Source: article PMC8038854 (Biochemical Journal, 2021)
